pIC50: −log10 of the molar value. Entries after “also recorded” stand apart in the source; their conditions may differ.
Assays:
[1] = target: T1, HDAC11 (Homo sapiens, UniProt Q96DB2); assay: HPLC-based HDAC11 assay with myristoyl-H3K9 peptide; type: biochemical
T1 sequence (Q96DB2 1-347): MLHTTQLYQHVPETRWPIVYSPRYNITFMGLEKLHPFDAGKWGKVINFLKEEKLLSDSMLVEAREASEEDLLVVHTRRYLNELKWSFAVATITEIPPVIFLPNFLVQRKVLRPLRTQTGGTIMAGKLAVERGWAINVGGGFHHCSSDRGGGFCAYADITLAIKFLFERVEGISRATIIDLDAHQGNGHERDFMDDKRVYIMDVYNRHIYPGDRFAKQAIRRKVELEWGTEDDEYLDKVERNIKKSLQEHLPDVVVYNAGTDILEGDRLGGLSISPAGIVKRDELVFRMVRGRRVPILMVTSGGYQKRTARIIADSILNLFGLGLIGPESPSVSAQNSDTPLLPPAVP

[2] = test system: acetylation level of α-tubulin; assay: Acetyl-α-tubulin; type: cell-based; details: HEK 293T cells, 6 hrs
Procedure, shortened: (§1)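 HEK 293T cells were treated with test compound for 6 hrs. Acetyl-α-tubulin (K40) and acetyl-histone H3 were both detected by immunoblot of the treated cells.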

[3] = test system: acetylation level of histone H3; assay: Acetyl-histone H3 immunoblot in HEK 293T cells; type: cell-based; details: 6 hrs
Procedure, shortened: as §1

[4] = target: T1, HDAC11; assay: HDAC11 demyristoylation of myristoyl-SHMT2 peptide in vitro; type: biochemical; details: read-out: IC50 against HDAC11; myristoyl-SHMT2 peptide substrate
[5] = target: HDAC1 (Homo sapiens, UniProt Q13547); assay: In vitro selectivity assay with acyl-H3K9 peptide, HDAC1; type: biochemical; details: at 100 μM
Sequence of HDAC1 (Q13547 whole entry, species assumed): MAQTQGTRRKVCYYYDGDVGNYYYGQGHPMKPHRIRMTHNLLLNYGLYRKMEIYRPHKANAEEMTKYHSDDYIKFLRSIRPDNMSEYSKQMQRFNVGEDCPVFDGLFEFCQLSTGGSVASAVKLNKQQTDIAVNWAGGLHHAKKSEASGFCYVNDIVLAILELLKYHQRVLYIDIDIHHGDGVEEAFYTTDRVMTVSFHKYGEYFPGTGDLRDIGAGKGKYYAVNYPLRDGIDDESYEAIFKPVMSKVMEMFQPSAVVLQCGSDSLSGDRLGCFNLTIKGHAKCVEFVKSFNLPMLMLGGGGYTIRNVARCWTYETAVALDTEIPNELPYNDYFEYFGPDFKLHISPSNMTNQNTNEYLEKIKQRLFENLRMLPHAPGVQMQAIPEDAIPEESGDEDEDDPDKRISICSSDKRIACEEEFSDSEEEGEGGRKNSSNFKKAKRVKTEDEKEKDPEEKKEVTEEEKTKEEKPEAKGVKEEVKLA

[6] = target: T2, HDAC8 (Homo sapiens, UniProt Q9BY41); assay: In vitro selectivity assay with acyl-H3K9 peptide, HDAC8; type: biochemical; details: at 100 μM
T2 sequence (Q9BY41 1-377): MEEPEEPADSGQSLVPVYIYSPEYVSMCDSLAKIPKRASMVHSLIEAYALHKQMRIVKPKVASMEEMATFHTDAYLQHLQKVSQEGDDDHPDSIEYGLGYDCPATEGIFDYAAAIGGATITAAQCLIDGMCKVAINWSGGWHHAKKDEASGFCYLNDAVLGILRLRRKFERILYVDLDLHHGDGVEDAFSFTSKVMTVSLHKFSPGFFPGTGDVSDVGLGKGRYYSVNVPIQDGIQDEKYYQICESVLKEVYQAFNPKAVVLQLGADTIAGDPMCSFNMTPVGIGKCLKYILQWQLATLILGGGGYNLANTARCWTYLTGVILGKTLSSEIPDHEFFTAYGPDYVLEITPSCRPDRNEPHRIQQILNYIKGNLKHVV

[7] = target: HDAC4 (Homo sapiens, UniProt P56524); assay: In vitro selectivity assay with acyl-H3K9 peptide, HDAC4; type: biochemical; details: at 100 μM
Sequence of HDAC4 (P56524 whole entry, species assumed): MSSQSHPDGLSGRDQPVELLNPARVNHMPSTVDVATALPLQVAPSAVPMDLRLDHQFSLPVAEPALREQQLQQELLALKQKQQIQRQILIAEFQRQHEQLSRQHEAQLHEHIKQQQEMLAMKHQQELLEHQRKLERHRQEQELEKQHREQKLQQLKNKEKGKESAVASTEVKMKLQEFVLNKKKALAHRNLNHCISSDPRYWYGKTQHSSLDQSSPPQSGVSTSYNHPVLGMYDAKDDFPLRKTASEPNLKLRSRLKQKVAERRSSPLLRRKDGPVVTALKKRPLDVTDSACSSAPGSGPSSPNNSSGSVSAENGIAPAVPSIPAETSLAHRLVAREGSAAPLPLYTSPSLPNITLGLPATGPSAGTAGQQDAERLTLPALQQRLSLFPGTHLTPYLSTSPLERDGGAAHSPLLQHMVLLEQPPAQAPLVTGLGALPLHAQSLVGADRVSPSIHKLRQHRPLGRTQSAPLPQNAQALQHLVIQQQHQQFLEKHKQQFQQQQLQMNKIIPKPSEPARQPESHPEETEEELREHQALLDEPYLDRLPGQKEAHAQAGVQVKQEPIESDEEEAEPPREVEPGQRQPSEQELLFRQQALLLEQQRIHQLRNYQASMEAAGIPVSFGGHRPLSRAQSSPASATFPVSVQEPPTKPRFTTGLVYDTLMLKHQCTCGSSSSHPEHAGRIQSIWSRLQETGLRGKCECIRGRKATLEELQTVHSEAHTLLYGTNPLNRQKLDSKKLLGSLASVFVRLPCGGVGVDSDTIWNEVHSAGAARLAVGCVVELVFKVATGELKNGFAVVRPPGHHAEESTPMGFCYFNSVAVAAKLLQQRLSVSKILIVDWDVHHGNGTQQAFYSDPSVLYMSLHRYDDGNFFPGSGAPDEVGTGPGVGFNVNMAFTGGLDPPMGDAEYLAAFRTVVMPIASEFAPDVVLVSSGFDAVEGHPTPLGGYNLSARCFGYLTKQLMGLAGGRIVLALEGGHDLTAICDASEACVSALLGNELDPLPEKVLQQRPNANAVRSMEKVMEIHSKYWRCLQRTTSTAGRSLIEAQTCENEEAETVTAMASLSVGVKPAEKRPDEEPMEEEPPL

[8] = target: T3, SIRT1 (Homo sapiens, UniProt Q96EB6); assay: In vitro selectivity assay with acyl-H3K9 peptide, SIRT1; type: biochemical; details: at 100 μM
T3 sequence (Q96EB6 1-747): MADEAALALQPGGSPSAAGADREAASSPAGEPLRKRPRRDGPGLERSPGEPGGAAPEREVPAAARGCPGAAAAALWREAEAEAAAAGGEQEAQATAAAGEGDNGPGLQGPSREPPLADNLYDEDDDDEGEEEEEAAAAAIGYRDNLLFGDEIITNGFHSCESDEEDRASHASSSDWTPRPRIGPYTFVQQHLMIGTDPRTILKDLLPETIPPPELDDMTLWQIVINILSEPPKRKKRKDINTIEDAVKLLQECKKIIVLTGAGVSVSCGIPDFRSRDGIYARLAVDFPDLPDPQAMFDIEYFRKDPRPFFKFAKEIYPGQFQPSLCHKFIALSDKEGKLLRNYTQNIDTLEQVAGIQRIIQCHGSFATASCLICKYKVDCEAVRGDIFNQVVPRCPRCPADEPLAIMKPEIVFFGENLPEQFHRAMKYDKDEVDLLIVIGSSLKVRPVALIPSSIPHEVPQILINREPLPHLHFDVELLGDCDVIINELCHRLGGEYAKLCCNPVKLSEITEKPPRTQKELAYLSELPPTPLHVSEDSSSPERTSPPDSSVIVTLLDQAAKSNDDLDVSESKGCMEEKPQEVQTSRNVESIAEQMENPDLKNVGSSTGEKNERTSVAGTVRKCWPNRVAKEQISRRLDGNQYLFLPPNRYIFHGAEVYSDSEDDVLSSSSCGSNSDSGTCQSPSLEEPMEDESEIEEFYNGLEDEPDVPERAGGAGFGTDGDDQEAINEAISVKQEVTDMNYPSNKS

[9] = target: T4, SIRT2 (Homo sapiens, UniProt Q8IXJ6); assay: In vitro selectivity assay with acyl-H3K9 peptide, SIRT2; type: biochemical; details: at 100 μM
T4 sequence (Q8IXJ6 1-389): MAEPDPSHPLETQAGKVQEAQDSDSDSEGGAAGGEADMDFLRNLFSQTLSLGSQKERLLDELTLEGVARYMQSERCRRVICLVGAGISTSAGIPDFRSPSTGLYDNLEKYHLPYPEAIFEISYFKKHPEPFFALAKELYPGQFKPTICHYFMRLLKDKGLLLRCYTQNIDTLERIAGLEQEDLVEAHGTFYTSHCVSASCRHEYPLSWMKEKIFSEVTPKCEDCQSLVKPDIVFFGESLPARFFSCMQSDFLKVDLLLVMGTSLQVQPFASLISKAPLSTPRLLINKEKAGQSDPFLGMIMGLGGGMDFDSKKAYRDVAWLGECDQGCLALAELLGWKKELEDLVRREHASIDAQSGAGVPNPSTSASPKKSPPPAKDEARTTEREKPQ

[10] = target: T5, SIRT3 (Homo sapiens, UniProt Q9NTG7); assay: In vitro selectivity assay with acyl-H3K9 peptide, SIRT3; type: biochemical; details: at 100 μM
T5 sequence (Q9NTG7 1-399): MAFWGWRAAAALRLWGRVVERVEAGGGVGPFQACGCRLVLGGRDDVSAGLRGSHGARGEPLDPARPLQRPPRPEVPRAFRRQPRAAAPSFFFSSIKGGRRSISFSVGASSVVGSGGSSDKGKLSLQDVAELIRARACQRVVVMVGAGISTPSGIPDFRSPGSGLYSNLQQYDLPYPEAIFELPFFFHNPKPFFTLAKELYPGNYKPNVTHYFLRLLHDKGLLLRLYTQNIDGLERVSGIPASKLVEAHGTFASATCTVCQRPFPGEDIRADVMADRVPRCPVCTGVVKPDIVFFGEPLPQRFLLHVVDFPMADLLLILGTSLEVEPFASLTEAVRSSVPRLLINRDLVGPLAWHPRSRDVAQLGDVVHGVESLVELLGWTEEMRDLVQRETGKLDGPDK

[11] = target: SIRT6 (Homo sapiens, UniProt Q8N6T7); assay: In vitro selectivity assay with acyl-H3K9 peptide, SIRT6; type: biochemical; details: at 100 μM
Sequence of SIRT6 (Q8N6T7 whole entry, species assumed): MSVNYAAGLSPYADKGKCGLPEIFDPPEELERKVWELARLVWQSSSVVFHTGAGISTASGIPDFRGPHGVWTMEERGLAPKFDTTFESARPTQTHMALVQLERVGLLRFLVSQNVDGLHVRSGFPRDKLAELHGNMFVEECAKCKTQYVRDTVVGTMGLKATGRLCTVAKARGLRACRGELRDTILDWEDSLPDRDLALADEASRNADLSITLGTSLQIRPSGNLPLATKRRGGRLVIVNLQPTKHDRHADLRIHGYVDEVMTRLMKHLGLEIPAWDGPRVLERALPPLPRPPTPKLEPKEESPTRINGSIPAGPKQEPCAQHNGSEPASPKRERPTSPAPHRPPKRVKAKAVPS

[12] = LC-MS based detection of compound in cell lysate; type: in vitro ADME; details: LC-MS based assay
[13] = myristoyl-H3K9 peptide substrate, HPLC assay

O=C(CCCCCCC(=O)Nc1ccccc1)NO [SAHA, Vorinostat]
HDAC11 inhibition (in words) [1, 13]: Neither SAHA or UF010 could inhibit HDAC11 | acetylation level of α-tubulin ([2]; at 1 μM): significantly increased | acetylation level of histone H3 ([3]; at 1 μM): significantly increased

CCCCCCCCCCCCCCCC(=O)O [palmitic acid]
HDAC11 inhibition ([1]; at 10 μM): no inhibition

CCCCCCCCCCCCCCCCNNC(=O)c1cccs1 [SIS17]
pIC50 ([1]; read-out: IC50 against HDAC11, myristoyl-H3K9 peptide substrate, HPLC assay): 6.08 | pIC50 [4]: 6.57 | HDAC1 inhibition [5]: did not show significant inhibition | HDAC8 inhibition [6]: did not show significant inhibition | HDAC4 inhibition [7]: did not show significant inhibition | SIRT1 inhibition [8]: did not show significant inhibition | SIRT2 inhibition [9]: did not show significant inhibition | SIRT3 inhibition [10]: did not show significant inhibition | SIRT6 inhibition [11]: did not show significant inhibition | acetylation level of α-tubulin ([2]; up to 50 μM): did not affect | acetylation level of histone H3 ([3]; up to 50 μM): did not affect | detection of compound in cell lysate [12]: could readily detect

CCCCNNC(=O)c1ccc(Br)cc1 [UF010]
HDAC11 inhibition (in words) [1, 13]: Neither SAHA or UF010 could inhibit HDAC11; also recorded: did not inhibit HDAC11

CC1(C)c2cccc(C(=O)NO)c2CN1c1cnc(C(F)(F)F)cn1 [FT895]
acetylation level of α-tubulin ([2]; up to 50 μM): did not affect | acetylation level of histone H3 ([3]; up to 50 μM): did not affect
